ChEMBL document CHEMBL1128283, “Novel modified carboxy terminal fragments of neuropeptide Y with high affinity for Y2-type receptors and potent functional antagonism at a Y1-type receptor” (J Med Chem, 1995)
Blank lines part the entries; values can stand above or below the substance they belong to.

How the values were obtained:
[1] = biological target: T1, Neuropeptide Y receptor type 2 (Rattus norvegicus, UniProt Q9ERC0); assay: 50% displacement of specifically bound [3H]NPY2 from rat brain membranes.; type: cell membranes, Membrane
T1 sequence (Q9ERC0 whole entry): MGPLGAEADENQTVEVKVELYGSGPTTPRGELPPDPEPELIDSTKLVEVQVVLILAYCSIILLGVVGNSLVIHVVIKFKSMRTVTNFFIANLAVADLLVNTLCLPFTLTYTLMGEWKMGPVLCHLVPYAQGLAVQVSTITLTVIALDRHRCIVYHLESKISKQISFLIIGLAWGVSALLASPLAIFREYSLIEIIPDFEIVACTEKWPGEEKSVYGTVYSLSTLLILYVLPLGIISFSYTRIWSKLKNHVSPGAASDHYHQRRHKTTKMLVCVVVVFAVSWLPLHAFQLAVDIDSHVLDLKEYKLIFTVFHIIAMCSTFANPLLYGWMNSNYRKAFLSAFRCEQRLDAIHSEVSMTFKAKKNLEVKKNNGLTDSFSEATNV

HEL [2] = assay: (§1) Inhibition of NPY1-induced ([Ca2+]) release in HEL cell was determined at 100 nM; type: functional, Homo sapiens; design: scale not given: the % may be the effect or the level left
Summary of the method: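 HEL cells loaded with fura-2 and kept in suspension; calcium read as the 340/380 nm ratio. Peptide tested at 100 nM, added 30 s before NPY. Agonist activity expressed as percent of the response to 100 nM NPY. Inhibition measured against the 5 nM NPY response.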

HEL [3] = assay: Inhibition of NPY-induced ([Ca2+]) release in HEL cell was determined; type: functional, cell-based; settings: Homo sapiens
HEL [4] = assay: as §1; type: functional; settings: Homo sapiens, read-out: ED50 (the source's name)

Substance: H-HYINLIYRLRY-NH2
IC50 [1]: 12 nM
Activity (HEL [2]): 100%

Substance: H-INLIYRLRY-NH2 [listing 1 of 2 here]
Activity (HEL [2]): 33%

Substance: H-INLIYRLRY-NH2 [listing 2 of 2 here]
IC50 [1]: 37 nM

Substance: H-LIYRLRY-NH2
IC50 [1]: 400 nM

Substance: H-RHYINLITRQRY-NH2 [listing 1 of 2 here]
Activity (HEL [2]): 0%

Substance: H-RHYINLIYRLRY-NH2
IC50 [1]: 12 nM
Activity (HEL [2]): 100%

Substance: H-TRQRY-NH2
IC50 [1]: > 100000 nM

Substance: H-YINLITRQRY-NH2
IC50 [1]: 30000 nM
Activity (HEL [2]): 0%

Substance: H-YINLIYRLRY-NH2
IC50 [1]: 8 nM
EC50 (HEL [4]): 8.8 nM

Substance: H-YINPIYRLRY-NH2 [listing 1 of 2 here]
IC50 (HEL [3]): 100 nM

More lines, main results first:

IC50 [1]: 174 nM
IC50 (HEL [3]): 9 nM
Substance: H-INPIYRLRY-NH2

IC50 [1]: 2950 nM
Substance: H-IYRLRY-NH2

IC50 [1]: 310 nM
Substance: H-NLIYRLRY-NH2

IC50 [1]: 1300 nM
Substance: H-RHYINLITRQRY-NH2 [listing 2 of 2 here]

IC50 [1]: 2100 nM
Substance: H-YINLITRLY-NH2
Activity (HEL [2]): 0%

IC50 [1]: 44 nM
Substance: H-YINPIYRLRY-NH2 [listing 2 of 2 here]
